XBP1 UPR activ – activators of adaptive XBP1 UPR arm, primary screen, cell-based, CHO-XBP1 luciferase reporter, luminescence, uHTS | IRE1-XBP1 UPR activation; percent of tunicamycin response, DMSO as zero | AID 463104, 2010 | actives 0.33% (n = 330,000) | activation, % at 20 µM;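 active means versus positive control, 20 µM dose yields 30% or more activation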;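 further: 100% = tunicamycin at 10 µg/mL and 0% = DMSO only wells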
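Material: CHO-XBP1 cells stably carrying IRE1-XBP1-driven luciferase reporter | Medium: F12 with 10% serum | Compound dosing: 20 µM single concentration, DMSO 1% | Incubation: Overnight seeding at 37 °C, 6 h compound treatment at 37 °C | Detection: Steady-Glo luminescence read | Read-out basis: % activation of reporter signal versus tunicamycin and DMSO controls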
UPR CHOP act – activators of apoptotic CHOP UPR arm, primary screen, cell-based, CHO-CHOP luciferase reporter, luminescence, uHTS | UPR activation; percent of tunicamycin response over DMSO baseline | activation, % at 10 µM | actives 0.34% (n = 330,000) | AID 449763, 2010;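 active means at 10 µM dose, activation of 40% or more, normalized to positive control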;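 further: 100% = tunicamycin at 10 µg/mL and 0% = DMSO alone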
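Evaluation: % reporter activation, DMSO baseline versus tunicamycin full activation; System: CHO-CHOP luciferase reporter cell line; Input: 500 cells/well; Incubation: 6 h compound treatment, 37 °C; Measured by: Steady-Glo luciferase luminescence; Dosing: one dose, 10 µM in 0.5% DMSO; Buffer or medium: F12 medium, 10% FBS; Benchmarks: positive tunicamycin 10 µg/mL, negative DMSO alone.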
T cruzi inh – inhibitors of intracellular T. cruzi growth, primary screen, luminescence, NIH3T3 host cells; inhibition, % (concentration not given with the values); T. cruzi beta-gal in NIH3T3, 90 h; AID 1885, 2009; actives 1.4% (n = 300,000);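 active means mean inhibition across valid replicates above about 55%, limit read from the data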;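 further: signal also drops with host cell toxicity which is not excluded here; 0% = plate median of DMSO wells and 100% = zero luminescence signal; higher percent means less beta-gal luminescence so fewer parasites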
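Assay system: NIH/3T3 host cells with β-galactosidase reporter T. cruzi; input: 5,000 host fibroblasts per well; compound: single 50 nL compound addition per well in DMSO; timing: ≥90 h infection period, 3 h prior cell attachment; measured by: GalScreen β-gal luminescence, detergent lysis, 60 min; evaluation: percent inhibition of parasite-derived β-gal signal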
CHOP inh – inhibitors of CHOP promoter induction, primary screen, cell-based, unfolded protein response, luciferase reporter; CHO-K1 CHOP-promoter luciferase, tunicamycin-induced, 15-18 h; inhibition, % at 10 µM; actives 3.8% (n = 220,000);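 active means compounds that reduced the stress-induced luciferase reporter signal by more than about 70% of percent inhibition, limit read from the data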;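 further: 0% = tunicamycin plus vehicle and 100% = wells without tunicamycin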
Lmaj promast – Leishmania major promastigote growth inhibition, primary screen | Leishmania major promastigotes, resazurin fluorescence viability | inhibition, % at 10 µM | actives 9% (n = 200,000) | AID 1063, 2008; in the data active means inhibition above about 50%;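 further: promastigotes grown with compound for 44 hours at 28 °C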
Dynein cargo inh – inhibitors of GR-EGFP nuclear translocation, primary screen, dynein cargo transport inhibitor project, imaging, high-content, 3617.4 mouse cells. z-score, hits read low. test concentration mostly 20 µM; stimulated with dexamethasone, 1 µM; stronger effect = lower value. actives 0.47% (n = 220,000);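 active means plate z-score of nuclear minus cytoplasmic receptor signal below a set negative limit, without overly bright fluorescence or cell loss, cut at about -3.5 in these data, passing the limit was not always enough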;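 further: z-score of nuclear minus cytoplasmic ring GR-EGFP intensity difference per well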
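Also added: dexamethasone, 1.0 µM final. Medium: tet-free, stripped-serum medium. Detection: fixed, Hoechst-stained cells imaged at 10x for EGFP. Read-out: nuclear-to-cytoplasmic GR-EGFP distribution per well. Times: induction 48 h, compound 1 h, agonist 30 min.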
Active calls of the source: *; x = no result shown. Many of the other results were omitted from the sample, so hits are more common in it than they were.

SMILES	XBP1 UPR activ	UPR CHOP act	T cruzi inh	CHOP inh	Lmaj promast	Dynein cargo inh
O=C(/C=C/c1ccc(N2CCC(c3ccccc3)=N2)cc1)c1ccccc1	3	4	11	-22	-13	-5.7*
COc1ccc(NC(=S)Nc2ccc(N)c([N+](=O)[O-])c2)cc1	5	3	35	2	100*	-0.77
O=C(NCc1ccc2c(c1)OCO2)c1ccc(CSCc2ccc(Cl)cc2)o1	-1	0	5	44	51*	-0.3
CCC(C)(C)NC(=O)C(c1ccccc1)N(Cc1cccs1)C(=O)Cn1nnc2ccccc21 (configuration not stated)	-5	0	12	x	68*	0.37
CN1CCc2c(sc3c2c(=O)n(-c2ccccc2)c2nnc(SCc4ccccc4)n32)C1	3	2	71*	18	11	1.1
Cc1ccc(NC(=O)C(OC(=O)c2ccc(O)cc2)c2ccccc2)cc1Cl (configuration not stated)	-2	-3	32	-6	4	0.08
CCCCC(=O)Oc1c(S(=O)(=O)c2ccccc2)c(C)nn1C(C)(C)C	-5	3	-19	x	x	x
Cc1coc2c1c(C)cc1oc(=O)c(CC(=O)NCCCCCC(=O)O)c(C)c12	2	0	-7	x	x	x
O=C(C1CCCN(Cc2ccccc2F)C1)N1CCc2ccccc2C1 (configuration not stated)	0	0	28	-4	x	0.32
O=C(Nc1ccc2nc(-c3ccccn3)[nH]c2c1)C1CCCCC1	5	4	-8	36	100*	3.6
O=C(NNC(=O)c1ccc([N+](=O)[O-])cc1Cl)c1ccncc1	1	4	-19	-4	84*	-0.4
CCSc1nc2ccccc2[nH]1	1	0	-13	8	10	-1.4
O=C(CCC(=O)OCC(=O)c1ccc([N+](=O)[O-])cc1)NC1CCCCC1	-1	9	-3	20	77*	2.5
O=C(Nc1cccc(S(=O)(=O)NCc2ccco2)c1)c1cc(-c2ccc(F)cc2)nc2ccccc12	-1	9	49	34	98*	0.77
Cc1[nH]c2ccccc2c1C(=O)NS(=O)(=O)Nc1ccc(F)cc1	-4	-1	-4	26	-11	-0.27
CN1CCN(c2ccc(C(=O)c3ccc(Br)cc3)cc2[N+](=O)[O-])CC1	3	3	53	14	98*	-0.97
CC(=O)Nc1ccc(OCC(=O)Nc2ccc(Cl)c(S(=O)(=O)N3CCOCC3)c2)cc1	-6	1	x	x	x	x
O=C(c1cc(C2CC2)nn1-c1ccccc1)N1CCN(c2ccc(O)cc2)CC1	0	0	x	x	x	x
C=CCc1cc(Cl)ccc1OCCCNC(C)C	2	2	47	15	100*	-0.46
Cc1c(-c2ccccc2)oc2c(C(=O)N3CCN(c4ccccc4F)CC3)cccc2c1=O	1	0	17	71*	0	-0.72
CCCNC(=O)C(CC)NC(=O)c1cccc([N+](=O)[O-])c1 (configuration not stated)	0	0	x	x	x	x
CCSc1nnc(NC(=O)c2cc(-c3ccc(C)c(C)c3O)n[nH]2)s1	x	x	-8	88*	-4	-0.32
CC1(C)CC(N2CCN(Cc3ccccc3)CC2)=CC(=[N+]2CCCCC2)C1	-3	0	62*	1	x	-0.31
COc1cc(-c2nnc3n(CCc4ccccc4)c(=O)c4ccccc4n23)cc(OC)c1OC	-1	1	3	-7	72*	-0.53
O=C(Cn1c2ccccc2c(=O)c2ccccc21)Nc1cccc(F)c1	2	0	15	77*	1	1.1
SMILES	XBP1 UPR activ	UPR CHOP act	T cruzi inh	CHOP inh	Lmaj promast	Dynein cargo inh
COc1ccc(CCN(Cc2cccs2)S(=O)(=O)c2ccc(C(=O)O)cc2)cc1OC	1	1	-8	44	-7	0.15
CC1(NC(=O)/C=C/c2nc3ccccc3s2)CCS(=O)(=O)C1 (configuration not stated)	2	0	x	x	x	x
Cc1cccc(NC(=O)CCc2ccc(S(=O)(=O)NC3CCCCC3)cc2)c1	-7	2	-11	72*	-2	-0.72
COC(=O)/C=C1\C(=O)N(c2nc3ccc(OC)cc3s2)C(=S)N1c1ccc(F)cc1	14	73*	19	43	67*	-0.97
CCC(/C=C1\Sc2ccc(OC)cc2N1CC)=C\c1sc2ccc(OC)cc2[n+]1CCCS(=O)(=O)[O-]	-2	-2	25	50	100*	-0.55
Cc1ccc(-n2nc3c(c2NC(=O)c2ccc4c(c2)OCO4)CS(=O)(=O)C3)cc1C	-3	0	-7	x	x	x
O=[N+]([O-])c1nn(-c2ccc3c(c2)OCCO3)n(O)c1=Nc1ccccc1	-3	-7	41	88*	97*	-0.31
CCC(=O)N(CCC1(c2ccccc2OC)CCOC(C(C)C)C1)Cc1ccco1 (configuration not stated)	2	0	x	-1	x	-0.21
CCCCC(CC)CNC(=O)C(Cc1ccccc1)NS(=O)(=O)c1ccc2c(c1)CCC(=O)N2 (configuration not stated)	-3	0	-16	34	7	-0.059
COc1ccc(Oc2nc(-c3ccccn3)ncc2OC)cc1	-3	0	7	-66	16	1.4
CCc1nccn1S(=O)(=O)c1ccc(Br)cc1Br	-4	0	1	34	89*	-0.33
CC1CC(=O)Nc2ccccc2N1S(=O)(=O)c1cccc(Cl)c1 (configuration not stated)	-2	-1	-4	-1	-5	-0.1
CC(C)(C)N(Cc1ccccc1)C(=O)CSc1nnc(CNc2ccc(F)cc2)o1	-2	-1	39	34	100*	-1
Cc1ccc2nsnc2c1NC(=O)Cc1ccc(Cl)cc1	-1	3	-5	31	4	-0.6
CCN1CCC(O)(C#Cc2ccccc2)CC1	-4	-1	3	x	x	x
Cc1ccnc(NC(=O)C(Cc2ccccc2)NC(=O)c2ccccc2)c1 (configuration not stated)	0	-1	x	x	x	x
Cc1ccc2cc(CCNC(=O)c3ccc(S(=O)(=O)N4CCOCC4)cc3)c(=O)[nH]c2c1	-2	-1	-5	x	x	x
COc1ccc(N2CCN(C(CNC(=O)C3CCCCC3)c3ccco3)CC2)cc1 (configuration not stated)	0	1	-6	x	x	x

High-throughput results deposited in PubChem by several laboratories.
